Measured values as given in ChEMBL document CHEMBL3763100, “Structure-guided design of new indoles as negative allosteric modulators (NAMs) of N-methyl-D-aspartate receptor (NMDAR) containing GluN2B subunit” (Bioorg Med Chem, 2016).
pIC50: −log10 of the molar value. The source made the active and inactive calls. No cut-off for these calls is given here.

Assays:
[1] = target: Glutamate receptor ionotropic, NMDA 2B (Rattus norvegicus) (UniProt Q00960); experiment: Displacement of [3H]ifenprodil from Wistar rat cerebral cortex GluN2B receptor at 0.1 uM after 120 mins relative to control; assay type: tissue-based
Outline: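 Male Wistar-derived rat cerebral cortex membranes (175 ± 25 g rats) in Tris-HCl pH 7.4. […] Filtration, washing and counting followed. Test compounds were run at three concentrations in duplicate, with 0.1 μM used for % inhibition.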

[2] = target: Glutamate receptor ionotropic, NMDA 2B (Rattus norvegicus, UniProt Q00960); experiment: Displacement of [3H]ifenprodil from Wistar rat cerebral cortex GluN2B receptor after 120 mins; assay type: tissue-based
Mus musculus = experiment: Anticonvulsant activity in DBA/2 mouse assessed as prevention of audiogenic seizures at 100 umol/kg, ip administered 30 mins prior to testing; assay type: functional, organism-based
Outline: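 DBA/2 mice genetically prone to sound-induced seizures (8-12 g, 22-25 days old), groups of 10 of either sex. Dosed ip in fresh 50% DMSO/50% sterile saline, or vehicle alone. After 30 min, 60 s habituation under a dome, then auditory stimulus (12-16 kHz, 109 dB) for 60 s or until tonic extension. Latency to and incidence of wild running, clonus, tonic phases were scored; incidence compared by Fisher's exact test.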

[3] = target: Glutamate receptor ionotropic, NMDA 2B (Rattus norvegicus) (UniProt Q00960); experiment: Displacement of [3H]ifenprodil from Wistar rat cerebral cortex GluN2B receptor at 0.1 uM relative to control

Chain of Glutamate receptor ionotropic, NMDA 2B (Rattus norvegicus) (Q00960 27-1482 limits assumed): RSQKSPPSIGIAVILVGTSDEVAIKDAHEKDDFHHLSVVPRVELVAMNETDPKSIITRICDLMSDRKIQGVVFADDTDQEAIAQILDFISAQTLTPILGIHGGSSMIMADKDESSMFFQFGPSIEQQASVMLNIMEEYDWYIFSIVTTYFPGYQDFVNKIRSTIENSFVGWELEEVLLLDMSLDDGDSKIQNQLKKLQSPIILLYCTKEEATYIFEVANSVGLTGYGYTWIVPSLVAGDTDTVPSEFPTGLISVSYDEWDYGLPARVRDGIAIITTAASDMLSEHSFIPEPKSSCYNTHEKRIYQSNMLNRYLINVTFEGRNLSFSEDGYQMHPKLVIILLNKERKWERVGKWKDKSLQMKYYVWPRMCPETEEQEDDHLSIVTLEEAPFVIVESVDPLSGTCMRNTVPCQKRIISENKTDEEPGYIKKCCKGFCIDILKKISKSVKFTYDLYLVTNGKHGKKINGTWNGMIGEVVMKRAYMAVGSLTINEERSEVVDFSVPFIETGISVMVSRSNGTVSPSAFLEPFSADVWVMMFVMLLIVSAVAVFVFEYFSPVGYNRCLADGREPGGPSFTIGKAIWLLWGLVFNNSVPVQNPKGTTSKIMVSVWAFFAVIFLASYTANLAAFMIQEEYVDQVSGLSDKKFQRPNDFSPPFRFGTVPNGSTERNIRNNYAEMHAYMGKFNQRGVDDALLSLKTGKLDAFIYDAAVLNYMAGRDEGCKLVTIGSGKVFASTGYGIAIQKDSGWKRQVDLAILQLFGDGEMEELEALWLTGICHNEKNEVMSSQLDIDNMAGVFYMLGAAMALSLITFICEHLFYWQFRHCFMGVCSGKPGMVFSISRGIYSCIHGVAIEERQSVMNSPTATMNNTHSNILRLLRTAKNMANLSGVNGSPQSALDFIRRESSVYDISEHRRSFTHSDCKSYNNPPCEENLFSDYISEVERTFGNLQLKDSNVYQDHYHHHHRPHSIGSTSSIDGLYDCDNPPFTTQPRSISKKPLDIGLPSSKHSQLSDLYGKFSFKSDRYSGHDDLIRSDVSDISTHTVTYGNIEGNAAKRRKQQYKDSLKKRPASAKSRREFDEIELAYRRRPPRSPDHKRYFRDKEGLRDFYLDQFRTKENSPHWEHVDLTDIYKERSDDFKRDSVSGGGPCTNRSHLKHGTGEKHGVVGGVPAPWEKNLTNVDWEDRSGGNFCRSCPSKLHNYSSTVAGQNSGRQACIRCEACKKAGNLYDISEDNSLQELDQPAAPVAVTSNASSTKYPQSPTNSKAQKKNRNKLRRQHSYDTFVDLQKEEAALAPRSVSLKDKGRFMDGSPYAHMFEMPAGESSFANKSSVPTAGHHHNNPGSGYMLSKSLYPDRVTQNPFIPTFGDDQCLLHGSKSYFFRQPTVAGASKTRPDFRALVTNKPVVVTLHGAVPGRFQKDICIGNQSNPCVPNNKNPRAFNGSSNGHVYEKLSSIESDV
Chain of Glutamate receptor ionotropic, NMDA 2B (Q00960 whole entry): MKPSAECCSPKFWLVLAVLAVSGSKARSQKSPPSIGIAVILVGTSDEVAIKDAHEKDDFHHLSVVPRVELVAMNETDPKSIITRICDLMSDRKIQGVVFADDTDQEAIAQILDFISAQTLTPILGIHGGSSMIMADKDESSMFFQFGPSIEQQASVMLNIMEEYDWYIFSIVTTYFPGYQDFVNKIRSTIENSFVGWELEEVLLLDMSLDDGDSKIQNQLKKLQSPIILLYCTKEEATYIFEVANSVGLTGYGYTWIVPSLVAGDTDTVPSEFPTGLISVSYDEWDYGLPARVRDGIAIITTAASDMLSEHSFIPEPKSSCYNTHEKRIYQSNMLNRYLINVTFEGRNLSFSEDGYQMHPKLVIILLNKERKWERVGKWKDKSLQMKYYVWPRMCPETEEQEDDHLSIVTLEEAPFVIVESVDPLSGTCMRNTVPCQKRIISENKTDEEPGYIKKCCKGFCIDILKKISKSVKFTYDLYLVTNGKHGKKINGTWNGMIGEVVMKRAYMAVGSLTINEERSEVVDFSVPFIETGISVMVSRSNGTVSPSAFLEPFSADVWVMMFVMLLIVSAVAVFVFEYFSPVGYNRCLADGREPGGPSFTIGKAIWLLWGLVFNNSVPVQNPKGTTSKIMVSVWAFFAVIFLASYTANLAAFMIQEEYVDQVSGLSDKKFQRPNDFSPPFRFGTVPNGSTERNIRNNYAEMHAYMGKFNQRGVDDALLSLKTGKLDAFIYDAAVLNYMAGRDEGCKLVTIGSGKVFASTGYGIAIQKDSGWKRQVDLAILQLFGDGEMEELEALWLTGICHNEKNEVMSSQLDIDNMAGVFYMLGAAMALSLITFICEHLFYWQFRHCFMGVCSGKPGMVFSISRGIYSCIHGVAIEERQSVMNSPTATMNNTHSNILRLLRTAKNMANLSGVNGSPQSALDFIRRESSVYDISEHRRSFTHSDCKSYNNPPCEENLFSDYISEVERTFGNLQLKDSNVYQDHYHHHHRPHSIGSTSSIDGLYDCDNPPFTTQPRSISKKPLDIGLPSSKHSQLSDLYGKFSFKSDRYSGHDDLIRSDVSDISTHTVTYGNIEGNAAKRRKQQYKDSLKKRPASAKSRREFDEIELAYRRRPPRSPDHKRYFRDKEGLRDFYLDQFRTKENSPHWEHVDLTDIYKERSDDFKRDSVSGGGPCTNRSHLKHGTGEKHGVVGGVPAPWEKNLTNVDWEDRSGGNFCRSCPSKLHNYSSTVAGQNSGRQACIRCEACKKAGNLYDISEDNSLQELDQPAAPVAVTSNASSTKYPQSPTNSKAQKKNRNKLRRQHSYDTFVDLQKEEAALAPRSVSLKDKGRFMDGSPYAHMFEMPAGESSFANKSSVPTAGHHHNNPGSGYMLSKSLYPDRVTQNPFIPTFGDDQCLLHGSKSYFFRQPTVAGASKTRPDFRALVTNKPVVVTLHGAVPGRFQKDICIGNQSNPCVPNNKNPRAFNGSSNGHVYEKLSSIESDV

| Structure (SMILES) | inhibition [1] | pIC50 [2] | inhibition [3] | Activity (Mus musculus) |
| --- | --- | --- | --- | --- |
| COc1ccc(CC2CCN(CC(=O)c3c[nH]c4ccc(O)cc34)CC2)cc1 | 16% | 5.89 |  |  |
| CCc1ccc(CC2CCN(CC(=O)c3c[nH]c4ccc(O)cc34)CC2)cc1 | 75% | 7.15 |  | inactive |
| Oc1ccc2[nH]cc(CCN3CCC(Cc4ccccc4)CC3)c2c1 | 42% |  |  |  |
| O=C(CN1CCC(Oc2ccccc2)CC1)c1c[nH]c2ccc(O)cc12 | 9% |  |  |  |
| Cc1ccc(CC2CCN(CC(=O)c3c[nH]c4ccc(O)cc34)CC2)cc1C | < 5% | 5.48 |  |  |

Now from value to compound, other results behind:

| inhibition [1] | pIC50 [2] | inhibition [3] | Structure (SMILES) | Activity (Mus musculus) |
| --- | --- | --- | --- | --- |
|  |  | 75% | O=C(CN1CCC(Cc2ccccc2)CC1)c1c[nH]c2ccc(O)cc12 |  |
| 19% |  |  | O=C(Cc1c[nH]c2ccc(O)cc12)N1CCC(Cc2ccc(F)cc2)CC1 |  |
| 5% |  |  | O=C(Cc1c[nH]c2ccc(O)cc12)N1CCC(Cc2ccccc2)CC1 |  |
| 66% | 7.08 |  | Cc1ccc(CC2CCN(CC(=O)c3c[nH]c4ccc(O)cc34)CC2)cc1 | inactive |
